According to article PMC3996760 (Brain research, 2014):
“Also recorded” adds a separate entry of the source. Read-outs that look alike come from different tables or passages of the source.

What was measured:
[1] = Quantification in rat plasma and brain tissue; assay type: in vivo, Wistar rats; conditions: for brain estimated free concentration: total × free fraction
male Wistar rats [2] = assay: Grip strength test; assay type: in vivo; conditions: for GS grip strength: mean ± SEM
Procedure, shortened: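 At 20 min post-dose, rats gripped a trapezoid wire grid on a grip-strength meter with their front paws and were lifted by the tail with increasing firmness until release. n=8 per group; one-way ANOVA.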

male Wistar rats [3] = assay: Elevated plus maze test; assay type: in vivo; conditions: for EPM % time on open arms / EPM number of closed arm entries: mean ± SEM
Procedure, shortened: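 Maze 50 cm high, closed arms lit at 10 lux red. Rat placed centrally facing an enclosed arm and video-tracked for 5 min. Arm entry scored at 80% body crossing. One-way ANOVA; ANCOVA for % open-arm time with closed-arm entries as covariate; n=7.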

male Wistar rats [4] = assay: Morris water maze test; assay type: in vivo; conditions: acquisition, mean ± SEM
Procedure, shortened: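 Pool 200 cm diameter, 23 °C water, platform submerged 2 cm. Four trials per block, max 120 s each, 60 s intertrial interval, pseudorandom starts. Escape latency video-tracked and averaged per rat per day; n=7.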

male Wistar rats [5] = assay: Rotarod test; assay type: in vivo; conditions: for RR time on rotarod: max 120 s, mean ± SEM
male Wistar rats [6] = assay: Open field test; assay type: in vivo; conditions: for OF total distance: 15 min; for OF total distance / OF % time in central zone: mean ± SEM; for OF % time in central zone: first 5 min
α1β3γ2 GABAA receptors = α1β3γ2 GABAA receptors (Rattus norvegicus, UniProt P18508+P62813); assay type: cell-based; conditions: for in vitro efficacy: GABA EC3
Sequence of α1β3γ2 GABAA receptors (P62813 28-455): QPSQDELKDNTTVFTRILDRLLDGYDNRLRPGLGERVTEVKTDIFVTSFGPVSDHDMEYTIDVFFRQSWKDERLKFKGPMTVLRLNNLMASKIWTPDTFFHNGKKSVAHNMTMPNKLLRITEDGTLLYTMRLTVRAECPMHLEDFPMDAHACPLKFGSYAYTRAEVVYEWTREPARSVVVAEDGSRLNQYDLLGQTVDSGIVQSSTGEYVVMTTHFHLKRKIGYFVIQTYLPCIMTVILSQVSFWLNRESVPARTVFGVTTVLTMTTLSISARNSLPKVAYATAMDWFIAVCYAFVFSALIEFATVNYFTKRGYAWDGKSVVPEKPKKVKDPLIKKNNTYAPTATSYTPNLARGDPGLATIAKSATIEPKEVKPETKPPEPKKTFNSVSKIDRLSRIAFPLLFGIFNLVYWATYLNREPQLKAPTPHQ
Sequence of α1β3γ2 GABAA receptors (P18508 39-466): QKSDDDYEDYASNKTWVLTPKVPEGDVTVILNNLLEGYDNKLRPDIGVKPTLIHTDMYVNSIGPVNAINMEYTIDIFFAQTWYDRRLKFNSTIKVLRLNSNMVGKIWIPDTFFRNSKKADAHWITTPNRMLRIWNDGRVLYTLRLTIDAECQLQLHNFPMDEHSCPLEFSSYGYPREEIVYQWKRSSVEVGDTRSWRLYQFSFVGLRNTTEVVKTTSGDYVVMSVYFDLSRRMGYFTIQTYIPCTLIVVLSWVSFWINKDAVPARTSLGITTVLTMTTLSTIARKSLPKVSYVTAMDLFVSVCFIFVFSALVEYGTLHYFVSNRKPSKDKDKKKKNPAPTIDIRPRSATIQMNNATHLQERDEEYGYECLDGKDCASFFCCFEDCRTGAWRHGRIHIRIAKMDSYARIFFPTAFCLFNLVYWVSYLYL
Sequence of α1β3γ2 GABAA receptors (P63079 26-473 partner): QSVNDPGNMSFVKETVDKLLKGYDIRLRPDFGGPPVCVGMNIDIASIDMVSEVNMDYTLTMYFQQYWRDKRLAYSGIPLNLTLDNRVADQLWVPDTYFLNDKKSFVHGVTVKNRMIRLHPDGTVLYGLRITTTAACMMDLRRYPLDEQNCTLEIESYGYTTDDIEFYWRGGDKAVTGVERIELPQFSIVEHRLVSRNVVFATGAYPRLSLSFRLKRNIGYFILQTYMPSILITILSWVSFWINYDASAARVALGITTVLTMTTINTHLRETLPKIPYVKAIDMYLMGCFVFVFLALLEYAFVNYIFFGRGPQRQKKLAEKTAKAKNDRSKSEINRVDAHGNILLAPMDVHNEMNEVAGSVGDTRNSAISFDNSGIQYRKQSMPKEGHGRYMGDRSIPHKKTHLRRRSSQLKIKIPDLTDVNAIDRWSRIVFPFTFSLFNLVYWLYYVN

male Wistar rats [7] = assay: Peripheral nerve injury model; assay type: in vivo
male Wistar rats [8] = assay: Spontaneous locomotor activity test; assay type: in vivo; conditions: for SLA total distance: 30 min recording, mean ± SEM
[9] = ref Munro et al., 2008, cited from earlier work

C[C@@H]1N=C(c2ccccc2F)c2cc(Br)ccc2NC1=O [SH-I-048A, (S)-7-bromo-5-(2-fluorophenyl)-3-methyl-1Hbenzo[e][1,4]diazepin-2(3H)-one]
brain total concentration ([1]; 0.5 mg/kg i.p., 20 min): 231.12 ± 52.27 nmol/kg | brain estimated free concentration ([1]; 0.5 mg/kg i.p., 20 min): 3.26 nmol/kg | brain total concentration ([1]; 2 mg/kg i.p., 20 min): 750.59 ± 307.14 nmol/kg | brain estimated free concentration ([1]; 2 mg/kg i.p., 20 min): 10.60 nmol/kg | brain total concentration ([1]; 2 mg/kg i.p., 60 min): 739.37 ± 182.94 nmol/kg | brain estimated free concentration ([1]; 2 mg/kg i.p., 60 min): 10.45 nmol/kg | brain total concentration ([1]; 10 mg/kg i.p., 20 min): 2096.33 ± 858.32 nmol/kg | brain estimated free concentration ([1]; 10 mg/kg i.p., 20 min): 29.62 nmol/kg | brain total concentration ([1]; 10 mg/kg i.p., 60 min): 1035.23 ± 421.19 nmol/kg | brain estimated free concentration ([1]; 10 mg/kg i.p., 60 min): 14.63 nmol/kg | GS grip strength (male Wistar rats [2]; 10 mg/kg i.p.): 2588.83 ± 169.52 g/kg | effect on grip strength vs solvent (male Wistar rats [2]; 2, 5 and 10 mg/kg, p=0.002, p<0.001, p=0.002): significant muscle relaxation | EPM % time on open arms (male Wistar rats [3]; 10 mg/kg i.p.): 67.43 ± 12.34 % | EPM number of closed arm entries (male Wistar rats [3]; 10 mg/kg i.p.): 4.00 ± 1.23 | influence on EPM parameters, preliminary study (male Wistar rats [3]; 0.5 and 2 mg/kg, data not shown): devoid of any influences | effect of treatment on number of closed arm entries (male Wistar rats [3]; 2, 5 and 10 mg/kg, one-way ANOVA p=0.072): no significant effect | effect of treatment on percentage of time spent on open arms (male Wistar rats [3]; 2, 5 and 10 mg/kg, one-way ANOVA p=0.095): not significant | MWM latency Day 1 (male Wistar rats [4]; 10 mg/kg i.p. daily): 102.11 ± 9.11 s | MWM latency Day 2 (male Wistar rats [4]; 10 mg/kg i.p. daily): 88.52 ± 9.40 s | MWM latency Day 3 (male Wistar rats [4]; 10 mg/kg i.p. daily): 62.98 ± 14.13 s | MWM latency Day 4 (male Wistar rats [4]; 10 mg/kg i.p. daily): 53.39 ± 14.74 s | MWM latency Day 5 (male Wistar rats [4]; 10 mg/kg i.p. daily): 42.65 ± 13.99 s | RR time on rotarod (male Wistar rats [5]; 10 mg/kg i.p.): 0.25 ± 0.16 s | OF total distance (male Wistar rats [6]; 10 mg/kg i.p.): 15.39 ± 5.35 m | OF % time in central zone (male Wistar rats [6]; 10 mg/kg i.p.): 30.01 ± 15.49% | effect on total distance traveled in open field vs solvent (male Wistar rats [6]; 10 mg/kg only, Dunnett p<0.001): significantly decreased | effect on percent of time spent in the central zone (male Wistar rats [6]; 0.2, 0.5, 2 and 10 mg/kg, p=0.669): not significantly affected | in vitro efficacy (α1β3γ2 GABAA receptors; concentration 1 nM): 124% | in vitro efficacy (α1β3γ2 GABAA receptors; concentration 10 nM): 256% | approximated potentiation at estimated in vivo free brain concentration (α1β3γ2 GABAA receptors; free concentration 3.26 nM (0.5 mg/kg i.p., 20 min), linear interpolation): 157% | effect of Treatment on paw withdrawal threshold 48 h after surgery (male Wistar rats [7]; 10 mg/kg, one to three doses, p=0.157): no significant effect | paw withdrawal threshold 24 h after injury vs solvent (male Wistar rats [7]; three doses of 10 mg/kg (0, 12, 23 h), p=0.015): significantly higher paw withdrawal threshold; also recorded: reversed mechanical hyperalgesia | SLA total distance (male Wistar rats [8]; 10 mg/kg i.p.): 6.42 ± 2.26 m | influence on total distance traveled during 30 min (male Wistar rats [8]; 2, 5 and 10 mg/kg, one-way ANOVA p=0.061): did not reach statistical significance | distance traveled in second 5-min bin (5–10 min) vs solvent (male Wistar rats [8]; 5 and 10 mg/kg, p=0.017 and p=0.008): traveled shorter distances than the solvent-treated animals

CN1C(=O)CN=C(c2ccccc2)c2cc(Cl)ccc21 [diazepam, reference compound]
GS grip strength (male Wistar rats [2]; 2 mg/kg i.p.): 1722.50 ± 197.65 g/kg | EPM % time on open arms (male Wistar rats [3]; 2 mg/kg i.p.): 76.67 ± 6.67 % | EPM number of closed arm entries (male Wistar rats [3]; 2 mg/kg i.p.): 4.09 ± 0.77 | MWM latency Day 1 (male Wistar rats [4]; 2 mg/kg i.p. daily): 103.45 ± 10.64 s | MWM latency Day 2 (male Wistar rats [4]; 2 mg/kg i.p. daily): 92.82 ± 6.40 s | MWM latency Day 3 (male Wistar rats [4]; 2 mg/kg i.p. daily): 77.83 ± 15.52 s | MWM latency Day 4 (male Wistar rats [4]; 2 mg/kg i.p. daily): 59.02 ± 9.78 s | MWM latency Day 5 (male Wistar rats [4]; 2 mg/kg i.p. daily): 56.40 ± 10.20 s | RR time on rotarod (male Wistar rats [5]; 2 mg/kg i.p.): 41.70 ± 9.79 s | OF total distance (male Wistar rats [6]; 2 mg/kg i.p.): 24.50 ± 5.34 m | OF % time in central zone (male Wistar rats [6]; 2 mg/kg i.p.): 3.09 ± 1.15% | effect on hind paw hypersensitivity ([9]; highest dose tested (10 mg/kg)): able to attenuate hind paw hypersensitivity | SLA total distance (male Wistar rats [8]; 2 mg/kg i.p.): 7.17 ± 1.13 m

Cc1ccc(-c2nc3ccc(C)cn3c2CC(=O)N(C)C)cc1 [zolpidem]
activity in chronic constriction injury model [9]: completely inactive

CC(C)(C)OC(=O)c1cc2c(cn1)[nH]c1ccccc12 [β-CCt, t-butyl-β-carboline-3-carboxylate]
effect of adding β-CCt on latency to fall from the revolving rod (male Wistar rats [5]; β-CCt 30 mg/kg added to 10 and 25 mg/kg SH-I-048A, 0.5, 1 and 1.5 h): increased latency to fall
